Data on 17 compounds can be found in ChEMBL document CHEMBL3992532, “Structure-Based Design of Macrocyclic Factor XIa Inhibitors: Discovery of the Macrocyclic Amide Linker” (J Med Chem, 2017).

pKi: −log10 of the molar value.

Series [1] deals with T1, Coagulation factor XI (Homo sapiens, UniProt P03951). Put plainly: Inhibition of human coagulation factor 11a using pyroGlu-Pro-Arg-pNA as substrate after 10 to 120 mins at 37 degC by spectrophotometric method. The method in brief: (§1)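 Purified human proteases, 37 °C; reaction started by adding enzyme to substrate (up to 4× Km) ± inhibitor; compound from DMSO, 1% DMSO final except where noted. […] Buffers: FXIa, chymotrypsin, tPA, plasmin, urokinase in 50 mM HEPES pH 7.4, 145 mM NaCl, 5 mM KCl, 0.1% PEG 8000; FXa, thrombin, trypsin, plasma kallikrein, aPC in 100 mM Na phosphate pH 7.4, 200 mM NaCl, 0.5% PEG 8000; FIXa in 50 mM Tris pH 7.4, 100 mM NaCl, 5 mM CaCl2, 0.5% PEG 8000, 2% DMSO.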
T1 sequence (P03951 19-387 limits assumed): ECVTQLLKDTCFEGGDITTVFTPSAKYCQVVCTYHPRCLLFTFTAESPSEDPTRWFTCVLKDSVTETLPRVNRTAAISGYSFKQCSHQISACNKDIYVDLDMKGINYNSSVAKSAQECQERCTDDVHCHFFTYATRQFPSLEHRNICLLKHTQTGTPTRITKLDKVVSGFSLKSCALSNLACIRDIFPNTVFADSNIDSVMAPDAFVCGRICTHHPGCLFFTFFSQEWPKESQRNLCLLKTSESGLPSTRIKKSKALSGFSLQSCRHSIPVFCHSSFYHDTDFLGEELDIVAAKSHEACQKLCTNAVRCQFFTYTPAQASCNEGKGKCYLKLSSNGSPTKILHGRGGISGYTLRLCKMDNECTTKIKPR
T1 sequence (P03951 388-625 limits assumed): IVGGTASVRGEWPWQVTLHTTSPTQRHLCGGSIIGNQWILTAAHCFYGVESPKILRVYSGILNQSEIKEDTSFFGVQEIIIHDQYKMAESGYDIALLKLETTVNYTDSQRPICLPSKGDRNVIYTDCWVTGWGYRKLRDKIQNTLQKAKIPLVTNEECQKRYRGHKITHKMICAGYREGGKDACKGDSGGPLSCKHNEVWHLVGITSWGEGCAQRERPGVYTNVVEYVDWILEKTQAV

For the next series, the system named is Plasma. Put plainly: Anticoagulant activity in human plasma assessed as concentration required to produce 50% increase in activated partial thromboplastin time. Format: functional. The method, boiled down: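 Citrated (one-tenth volume 0.11 M) plasma from healthy volunteers, spun 2,000 g 10 min, kept on ice; 10 mM DMSO stock diluted in plasma, up to 7 concentrations; aPTT on automated coagulometer, duplicates as mean ratio to baseline; EC1.5x (50% prolongation) by linear interpolation, as total plasma concentration.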

The nature of series [2]: Half life in human liver microsomes. The class given is ADME, microsome. (In general: Microsomes from liver hold many membrane-bound enzymes, among them those of drug oxidation.)
The nature of series [3]: Half life in Beagle dog at 0.21 mg/kg, iv administered as 10 mins infusion or 0.42 mg/kg, po via gavage administered as cassette dose by LC-MS/MS method. Format: ADME, organism-based, Canis lupus familiaris. Conditions: in vivo. The method in brief: (§2)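 Dog PK vehicles as footnoted: iv in 70% PEG 400/20% water/10% ethanol; po either 70% PEG 400/20% TPGS/10% ethanol or the same PEG 400/water/ethanol vehicle used for iv.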

Series [4] can be described thus: Volume of distribution at steady state in Beagle dog at 0.21 mg/kg, iv administered as 10 mins infusion or 0.42 mg/kg, po via gavage administered as cassette dose by LC-MS/MS method. The following applies: in vivo, read-out: Vdss. Format: ADME, organism-based, Canis lupus familiaris. The method in brief: as §2
Series [5] concerns Canis familiaris. Put plainly: Oral bioavailability in Beagle dog at 0.42 mg/kg administered via gavage as cassette dose by LC-MS/MS method. The class given is ADME, organism-based, Canis lupus familiaris. The following applies: in vivo. The method in brief: as §2
The subject of series [6] is Canis familiaris. Kind of series: AUC in Beagle dog at 0.42 mg/kg, po administered via gavage as cassette dose by LC-MS/MS method. The following applies: in vivo. Format: ADME, organism-based, Canis lupus familiaris. The method in brief:
as §2

Series [7] is described as follows: Half life in dog liver microsomes. Format: ADME, Canis lupus familiaris, microsome.
Another series addresses T2, Coagulation factor VII (Homo sapiens, UniProt P08709).
T2 sequence (P08709 whole entry): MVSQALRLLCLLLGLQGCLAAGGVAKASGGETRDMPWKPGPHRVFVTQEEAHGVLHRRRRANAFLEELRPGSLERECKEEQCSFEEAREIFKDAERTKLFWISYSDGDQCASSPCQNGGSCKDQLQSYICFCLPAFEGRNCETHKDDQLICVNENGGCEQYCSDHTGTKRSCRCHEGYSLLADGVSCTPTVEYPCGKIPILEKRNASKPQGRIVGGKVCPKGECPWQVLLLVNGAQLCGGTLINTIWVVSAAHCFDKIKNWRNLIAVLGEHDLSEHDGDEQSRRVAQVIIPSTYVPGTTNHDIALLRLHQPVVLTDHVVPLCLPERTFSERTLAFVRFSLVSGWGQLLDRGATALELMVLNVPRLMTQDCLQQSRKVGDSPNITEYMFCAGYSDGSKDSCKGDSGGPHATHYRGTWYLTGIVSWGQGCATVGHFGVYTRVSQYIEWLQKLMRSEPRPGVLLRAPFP
Kind of series: Inhibition of human coagulation factor 7a using H-(D)-Ile-Pro-Arg-pNA as substrate after 10 to 120 mins at 25 degC by spectrophotometric method.

Another series has as its target Coagulation factor IX (Homo sapiens, UniProt P00740). Put plainly: Inhibition of human coagulation factor 9a using methylsulfonyl-D-cyclohexylglycyl-Gly-Arg-AMC as substrate after 10 to 120 mins at 37 degC by spectrophotometric method. The method in brief:
as §1

The target in the next series is Coagulation factor X (Homo sapiens, UniProt P00742). Put plainly: Inhibition of human coagulation factor 10a using N-benzoyl-Ile-Glu-(OH,OMe)-Gly-Arg-pNA as substrate after 10 to 120 mins at 37 degC by spectrophotometric method. The method in brief: as §1
Sequence of Coagulation factor X (P00742 41-179 limits assumed): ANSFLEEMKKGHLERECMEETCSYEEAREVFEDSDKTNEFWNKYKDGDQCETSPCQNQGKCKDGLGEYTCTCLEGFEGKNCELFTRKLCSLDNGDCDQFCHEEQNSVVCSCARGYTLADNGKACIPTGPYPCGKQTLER
Sequence of Coagulation factor X (P00742 235-488 limits assumed): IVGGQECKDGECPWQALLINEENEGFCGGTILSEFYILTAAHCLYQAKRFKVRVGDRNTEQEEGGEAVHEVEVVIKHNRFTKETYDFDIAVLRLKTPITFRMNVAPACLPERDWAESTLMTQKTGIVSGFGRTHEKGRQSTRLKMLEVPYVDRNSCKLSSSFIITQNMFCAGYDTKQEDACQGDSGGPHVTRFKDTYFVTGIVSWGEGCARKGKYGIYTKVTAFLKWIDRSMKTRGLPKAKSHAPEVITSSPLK
Another series concerns the target T3, Coagulation factor XII (Homo sapiens, UniProt P00748).
T3 sequence (P00748 whole entry): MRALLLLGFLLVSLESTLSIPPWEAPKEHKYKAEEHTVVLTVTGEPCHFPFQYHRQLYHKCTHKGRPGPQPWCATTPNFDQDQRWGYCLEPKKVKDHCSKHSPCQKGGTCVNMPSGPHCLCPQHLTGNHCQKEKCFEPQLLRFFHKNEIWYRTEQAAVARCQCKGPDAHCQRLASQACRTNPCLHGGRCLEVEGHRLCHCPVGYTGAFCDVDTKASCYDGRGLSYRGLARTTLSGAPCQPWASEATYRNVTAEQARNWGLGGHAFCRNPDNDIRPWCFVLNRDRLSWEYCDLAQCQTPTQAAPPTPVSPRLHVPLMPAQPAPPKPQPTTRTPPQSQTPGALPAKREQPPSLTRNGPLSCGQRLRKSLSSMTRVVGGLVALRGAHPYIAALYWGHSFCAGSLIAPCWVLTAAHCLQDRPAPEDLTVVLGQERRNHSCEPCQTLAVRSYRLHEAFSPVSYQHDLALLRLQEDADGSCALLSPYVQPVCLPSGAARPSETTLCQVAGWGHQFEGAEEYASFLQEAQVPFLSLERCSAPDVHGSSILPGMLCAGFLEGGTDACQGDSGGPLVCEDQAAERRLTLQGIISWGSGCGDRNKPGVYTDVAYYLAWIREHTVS
Put plainly: Inhibition of human coagulation factor 12a using H-(D)-CHT-Gly-Arg-pNA as substrate after 10 to 120 mins at 25 degC by spectrophotometric method.

A further series addresses Prothrombin (Homo sapiens, UniProt P00734). Kind of series: Inhibition of human thrombin using pyroGlu-Pro-Arg-pNA as substrate after 10 to 120 mins at 37 degC by spectrophotometric method. The method in brief: as §1
Series [8] can be described thus: Inhibition of human trypsin using N-benzoyl-Ile-Glu-(OH,OMe)-Gly-Arg-pNA as substrate after 10 to 120 mins at 37 degC by spectrophotometric method. The method in brief:
as §1

Another series concerns the target Plasma kallikrein (Homo sapiens, UniProt P03952). Kind of series: Inhibition of human plasma kallikrein using H-(D)-Pro-Phe-Arg-pNA as substrate after 10 to 120 mins at 37 degC by spectrophotometric method. The method in brief:
as §1

Series [9] addresses Vitamin K-dependent protein C (Homo sapiens, UniProt P04070). Kind of series: Inhibition of human activated protein C using pyroGlu-Pro-Arg-pNA as substrate after 10 to 120 mins at 37 degC by spectrophotometric method. The method in brief:
as §1

In the next series the target is Plasminogen (Homo sapiens, UniProt P00747). Kind of series: Inhibition of human plasmin using H-(D)-Val-Leu-LyspNA as substrate after 10 to 120 mins at 37 degC by spectrophotometric method. The method in brief:
as §1

Series [10] addresses Tissue-type plasminogen activator (Homo sapiens, UniProt P00750). Kind of series: Inhibition of human tissue plasminogen activator using methylsulfonyl-D-cyclohexylalanyl-GlyArg-pNA as substrate after 10 to 120 mins at 37 degC by spectrophotometric method. The method, boiled down: as §1
For series [11], the target named is Urokinase-type plasminogen activator (Homo sapiens, UniProt P00749). Put plainly: Inhibition of human urokinase using pyro-Glu-Gly-Arg-pNA as substrate after 10 to 120 mins at 37 degC by spectrophotometric method. The method, boiled down:
as §1

Series [12] is described as follows: Inhibition of human chymotrypsin using MeO-SucArg-Pro-Tyr-pNA as substrate after 10 to 120 mins at 37 degC by spectrophotometric method. The method, boiled down: as §1
The target of series [13] is T1, Coagulation factor XI. Kind of series: Inhibition of human coagulation factor 11a using pyroGlu-Pro-Arg-pNA as substrate after 10 to 120 mins at 25 degC by spectrophotometric method.

Sequence of Coagulation factor IX (P00740 47-191 limits assumed): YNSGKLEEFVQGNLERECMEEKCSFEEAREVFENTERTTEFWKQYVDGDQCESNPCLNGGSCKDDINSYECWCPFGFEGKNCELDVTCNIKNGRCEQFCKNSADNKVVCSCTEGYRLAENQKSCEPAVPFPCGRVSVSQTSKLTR
Sequence of Coagulation factor IX (P00740 227-461 limits assumed): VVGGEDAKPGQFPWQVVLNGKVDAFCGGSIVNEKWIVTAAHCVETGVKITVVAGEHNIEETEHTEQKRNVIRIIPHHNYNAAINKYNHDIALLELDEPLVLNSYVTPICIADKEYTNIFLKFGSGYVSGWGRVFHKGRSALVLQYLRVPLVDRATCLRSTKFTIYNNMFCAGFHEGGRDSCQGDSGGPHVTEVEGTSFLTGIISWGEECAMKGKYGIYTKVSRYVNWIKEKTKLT
Sequence of Tissue-type plasminogen activator (P00750 whole entry): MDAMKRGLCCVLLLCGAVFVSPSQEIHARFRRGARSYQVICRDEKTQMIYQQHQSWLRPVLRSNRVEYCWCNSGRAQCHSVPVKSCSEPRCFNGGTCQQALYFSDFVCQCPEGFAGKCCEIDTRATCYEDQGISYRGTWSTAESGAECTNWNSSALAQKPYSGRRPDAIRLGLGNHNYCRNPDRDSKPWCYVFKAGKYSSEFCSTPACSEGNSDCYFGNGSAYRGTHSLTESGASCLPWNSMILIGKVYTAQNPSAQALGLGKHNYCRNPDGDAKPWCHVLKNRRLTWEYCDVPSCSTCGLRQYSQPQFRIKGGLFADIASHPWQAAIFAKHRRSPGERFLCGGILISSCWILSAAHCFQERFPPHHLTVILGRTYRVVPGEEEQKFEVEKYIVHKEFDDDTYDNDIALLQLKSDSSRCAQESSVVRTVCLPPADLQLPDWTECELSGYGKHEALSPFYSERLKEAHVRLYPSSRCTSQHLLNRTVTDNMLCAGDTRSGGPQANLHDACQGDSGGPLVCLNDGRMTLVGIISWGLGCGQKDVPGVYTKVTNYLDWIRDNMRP
Sequence of Vitamin K-dependent protein C (P04070 43-197 limits assumed): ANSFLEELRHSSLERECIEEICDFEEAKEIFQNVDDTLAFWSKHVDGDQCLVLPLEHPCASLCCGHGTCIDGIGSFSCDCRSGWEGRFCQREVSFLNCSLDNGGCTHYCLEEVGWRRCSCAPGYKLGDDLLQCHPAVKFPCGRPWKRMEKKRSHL
Sequence of Vitamin K-dependent protein C (P04070 212-461 limits assumed): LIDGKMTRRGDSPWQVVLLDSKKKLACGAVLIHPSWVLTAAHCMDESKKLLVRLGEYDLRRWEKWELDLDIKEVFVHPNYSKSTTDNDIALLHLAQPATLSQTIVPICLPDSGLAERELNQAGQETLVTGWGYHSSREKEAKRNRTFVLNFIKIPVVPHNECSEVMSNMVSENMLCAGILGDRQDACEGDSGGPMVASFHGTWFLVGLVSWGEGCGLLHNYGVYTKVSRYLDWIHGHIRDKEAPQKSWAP
Sequence of Plasminogen (P00747 97-580 limits assumed): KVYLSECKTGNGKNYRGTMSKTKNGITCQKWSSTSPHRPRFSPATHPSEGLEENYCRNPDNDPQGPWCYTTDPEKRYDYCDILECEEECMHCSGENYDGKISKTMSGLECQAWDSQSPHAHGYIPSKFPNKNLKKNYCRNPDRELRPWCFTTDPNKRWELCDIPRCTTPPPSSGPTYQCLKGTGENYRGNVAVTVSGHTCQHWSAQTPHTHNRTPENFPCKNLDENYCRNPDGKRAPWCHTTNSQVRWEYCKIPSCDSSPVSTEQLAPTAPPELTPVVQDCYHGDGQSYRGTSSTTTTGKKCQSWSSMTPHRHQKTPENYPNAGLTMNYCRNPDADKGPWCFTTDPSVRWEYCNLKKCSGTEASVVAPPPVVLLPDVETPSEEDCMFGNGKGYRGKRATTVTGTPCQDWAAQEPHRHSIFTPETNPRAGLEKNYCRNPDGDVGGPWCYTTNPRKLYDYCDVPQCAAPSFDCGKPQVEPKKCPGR
Sequence of Plasminogen (P00747 581-810 limits assumed): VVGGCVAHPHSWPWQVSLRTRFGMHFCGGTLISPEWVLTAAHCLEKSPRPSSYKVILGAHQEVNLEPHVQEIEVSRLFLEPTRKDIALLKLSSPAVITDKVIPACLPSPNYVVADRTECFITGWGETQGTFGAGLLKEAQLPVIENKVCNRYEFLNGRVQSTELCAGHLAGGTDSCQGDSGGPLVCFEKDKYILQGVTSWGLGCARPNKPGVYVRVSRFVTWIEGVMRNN
Sequence of Plasma kallikrein (P03952 20-390 limits assumed): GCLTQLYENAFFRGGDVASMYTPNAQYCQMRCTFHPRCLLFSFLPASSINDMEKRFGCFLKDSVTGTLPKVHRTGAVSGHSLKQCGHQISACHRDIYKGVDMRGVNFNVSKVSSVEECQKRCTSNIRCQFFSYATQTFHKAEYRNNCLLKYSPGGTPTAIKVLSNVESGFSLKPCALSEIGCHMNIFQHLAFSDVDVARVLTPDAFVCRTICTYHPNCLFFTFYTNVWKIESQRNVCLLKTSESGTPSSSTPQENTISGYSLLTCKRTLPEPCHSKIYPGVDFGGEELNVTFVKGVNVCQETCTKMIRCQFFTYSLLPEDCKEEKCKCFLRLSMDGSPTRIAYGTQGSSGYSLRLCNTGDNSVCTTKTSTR
Sequence of Plasma kallikrein (P03952 391-638 limits assumed): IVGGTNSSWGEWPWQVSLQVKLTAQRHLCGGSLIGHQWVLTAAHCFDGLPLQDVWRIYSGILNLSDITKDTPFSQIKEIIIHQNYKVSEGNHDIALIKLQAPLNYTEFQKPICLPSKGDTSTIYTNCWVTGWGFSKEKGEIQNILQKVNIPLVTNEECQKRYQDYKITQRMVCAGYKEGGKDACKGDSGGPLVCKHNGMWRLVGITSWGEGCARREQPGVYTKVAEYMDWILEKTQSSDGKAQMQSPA

`COC(=O)Nc1ccc2c(c1)CCCCCC[C@H](NC(=O)/C=C/c1cc(Cl)ccc1-n1cnnn1)c1nc-2c(Cl)[nH]1` gave a pKi on Coagulation factor XI [1] of 7.38. For the same compound, the EC1.5 in the series on Plasma came out at 27 µM.
In the case of `COC(=O)Nc1ccc2c(c1)NC(=O)CC/C=C/C[C@H](NC(=O)/C=C/c1cc(Cl)ccc1-n1cnnn1)c1nc-2c(Cl)[nH]1`, the pKi on Coagulation factor XI [1] is 10.52. In addition, the EC1.5 in the series with Plasma was determined as 0.28 µM. The same compound displayed a half-life in [2] of 0.967 h.
On the same counts, the results for `COC(=O)Nc1ccc2c(c1)NC(=O)OC/C=C/C[C@H](NC(=O)/C=C/c1cc(Cl)ccc1-n1cnnn1)c1nc-2c[nH]1` are 9.06, 0.45 µM and 1.15 h.
For `COC(=O)Nc1ccc2c(c1)NC(=O)OCCCC[C@H](NC(=O)/C=C/c1cc(Cl)ccc1-n1cnnn1)c1nc-2c[nH]1` the same measures were 8.42, 0.86 µM and 1.03 h.
Compound `COC(=O)Nc1ccc2c(c1)CCCC/C=C/C[C@H](NC(=O)/C=C/c1cc(Cl)ccc1-n1cnnn1)c1nc-2c[nH]1` gave a negative logarithm of the Ki (pKi) on Coagulation factor XI [1] of 6.74. Besides, the EC1.5 in the series with Plasma is above 40 µM.
In turn, `C=CC[C@H](NC(=O)/C=C/c1cc(Cl)ccc1-n1cnnn1)c1nc(-c2ccc(NC(=O)OC)cc2NC(=O)CC)c[nH]1` gave a pKi at Coagulation factor XI [1] of 7.57. In addition, in the series with Plasma, the EC1.5 came to 21 µM. This compound gave a half-life in series [2] of 0.2 h.
Compound `COC(=O)Nc1ccc2c(c1)CCCCCC[C@H](NC(=O)/C=C/c1cc(Cl)ccc1-n1cnnn1)c1nc-2c[nH]1` gave a pKi at Coagulation factor XI [1] of 7.06. In addition, the EC1.5 in the series on Plasma was above 40 µM. Also, the half-life in series [3] was 3.2 h; in series [7] it was above 2 h. Besides, the Vd in series [4] turned out to be 0.7 L/kg. Further, in the series on Canis familiaris [5], the F worked out at 12%. In the series with Canis familiaris [6], this compound came in with an AUC of 458 nM·h.
In turn, `COC(=O)Nc1ccc2c(c1)NC(=O)CCCCC[C@H](NC(=O)/C=C/c1cc(Cl)ccc1-n1cnnn1)c1nc-2c(Cl)[nH]1` showed a pKi at Coagulation factor XI [1] of 9.33. The EC1.5 in the series on Plasma stood at 0.92 µM. The compound further showed a half-life in series [2] of 1.43 h.
With `COC(=O)Nc1ccc(-c2nc([C@H](Cc3ccccc3)NC(=O)/C=C/c3cc(Cl)ccc3-n3cnnn3)[nH]c2Cl)cc1`, the negative-log Ki (pKi) at Coagulation factor XI [1] was 8.24; on Coagulation factor VII, below 4.87; on Coagulation factor IX, below 4.57; on Coagulation factor X, below 4.88; at Coagulation factor XII, below 5.52; at Prothrombin, below 4.94. For the same compound, the pKi was below 5.00 in series [8]; 6.28 on Plasma kallikrein; below 4.67 in [9]; below 4.82 on Plasminogen; below 5.21 in series [10]; below 4.82 in series [11]. The negative-log Ki (pKi) in series [12] was below 5.34. Besides, the EC1.5 in the series on Plasma stood at 5.3 µM.
With `COC(=O)Nc1ccc2c(c1)OCCCCC[C@H](NC(=O)/C=C/c1cc(Cl)ccc1-n1cnnn1)c1nc-2c[nH]1`, the pKi on Coagulation factor XI [13] is 6.38.
On to `COC(=O)Nc1ccc2c(c1)NCCC/C=C/C[C@H](NC(=O)/C=C/c1cc(Cl)ccc1-n1cnnn1)c1nc-2c[nH]1`, for which the negative-log Ki (pKi) on Coagulation factor XI [1] is 6.29. Besides, in series [2], the half-life is 0.283 h.
For `COC(=O)Nc1ccc2c(c1)CCCCCCC[C@H](NC(=O)/C=C/c1cc(Cl)ccc1-n1cnnn1)c1nc-2c(Cl)[nH]1`, the pKi at Coagulation factor XI [1] was 7.17. Further, the EC1.5 in the series on Plasma turned out to be 34 µM.
As for `COC(=O)Nc1ccc2c(c1)NC(=O)C/C=C/C[C@H](NC(=O)/C=C/c1cc(Cl)ccc1-n1cnnn1)c1nc-2c[nH]1`, on Coagulation factor XI [1], the negative logarithm of the Ki (pKi) is 6.58. Also, the EC1.5 with Plasma was above 40 µM.
Take `COC(=O)Nc1ccc2c(c1)NC(=O)CC/C=C\C[C@H](NC(=O)/C=C/c1cc(Cl)ccc1-n1cnnn1)c1nc-2c[nH]1`: the EC1.5 in the series with Plasma came to 12 µM.
Take `COC(=O)Nc1ccc2c(c1)OCCCCCC[C@H](NC(=O)/C=C/c1cc(Cl)ccc1-n1cnnn1)c1nc-2c(Cl)[nH]1`: the pKi at Coagulation factor XI [1] was 7.12. Also, in the series with Plasma, the EC1.5 was above 40 µM.
In turn, `COC(=O)Nc1ccc2c(c1)CCCCCCC[C@H](NC(=O)/C=C/c1cc(Cl)ccc1-n1cnnn1)c1nc-2c[nH]1` showed a negative-log Ki (pKi) at Coagulation factor XI [1] of 6.22.
Take `COC(=O)Nc1ccc2c(c1)OCCC/C=C/C[C@H](NC(=O)/C=C/c1cc(Cl)ccc1-n1cnnn1)c1nc-2c[nH]1`: at Coagulation factor XI [1], the pKi was 5.41.

By pKi is commonly meant the Ki on a negative log10 scale, so that one unit is a factor of ten. Broadly, the half-life is the time needed for the level to fall by half in the phase considered. A low value points to rapid decline. Broadly, the AUC is concentration integrated over time.
